# TRPC4 PAM – positive allosteric modulators of TRPC4, primary screen, cell-based, mouse TRPC4beta, HEK293 mu-opioid, Fluo-4 calcium | Short transient receptor potential channel 4 (Mus musculus), Q9QUQ5 | DAMGO EC20, Fluo-4 Ca2+ flux; hits give high values | B-score at 10 µM | hit rate 0.42% among 310,000 | AID 2227, 2009;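 active means B-score of calcium response area above 5 SD of library B-scores, with initial fluorescence ratio within 5 SD of library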;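 further: B-score of integrated fluorescence ratio over time as area under calcium response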
# Target sequence (Q9QUQ5 whole entry, looked up): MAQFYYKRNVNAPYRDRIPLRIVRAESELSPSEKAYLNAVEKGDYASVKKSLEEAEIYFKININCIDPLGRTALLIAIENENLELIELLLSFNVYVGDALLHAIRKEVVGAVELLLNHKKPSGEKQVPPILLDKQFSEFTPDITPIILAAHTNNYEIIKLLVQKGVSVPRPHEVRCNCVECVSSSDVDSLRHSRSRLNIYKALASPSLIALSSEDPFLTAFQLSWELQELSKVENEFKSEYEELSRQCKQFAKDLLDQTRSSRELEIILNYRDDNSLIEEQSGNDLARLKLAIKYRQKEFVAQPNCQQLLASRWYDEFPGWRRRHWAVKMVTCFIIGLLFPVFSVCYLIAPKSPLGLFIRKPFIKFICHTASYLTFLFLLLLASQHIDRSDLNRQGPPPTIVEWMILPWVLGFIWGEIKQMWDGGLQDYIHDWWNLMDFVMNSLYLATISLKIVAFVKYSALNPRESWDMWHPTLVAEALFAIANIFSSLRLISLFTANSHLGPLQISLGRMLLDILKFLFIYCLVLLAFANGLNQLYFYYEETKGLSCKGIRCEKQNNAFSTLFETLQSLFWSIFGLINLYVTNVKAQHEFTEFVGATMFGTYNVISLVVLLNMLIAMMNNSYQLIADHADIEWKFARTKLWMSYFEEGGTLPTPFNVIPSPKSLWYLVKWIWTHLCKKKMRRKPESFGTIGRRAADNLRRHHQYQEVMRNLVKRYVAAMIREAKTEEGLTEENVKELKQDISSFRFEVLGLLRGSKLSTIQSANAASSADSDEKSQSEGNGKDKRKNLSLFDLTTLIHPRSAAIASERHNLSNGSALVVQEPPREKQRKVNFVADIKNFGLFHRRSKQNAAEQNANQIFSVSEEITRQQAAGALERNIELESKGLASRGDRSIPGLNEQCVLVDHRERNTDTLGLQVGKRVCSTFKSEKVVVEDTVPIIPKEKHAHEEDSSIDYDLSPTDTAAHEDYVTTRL
# TRPC4 act – activators of mouse TRPC4 channel, primary screen, Fluo4 calcium, HEK293 TRPC4beta/mu-opioid cells; Fluo4 calcium fluorescence; hits give high values; B-score at 10 µM; hit rate 0.49% among 310,000; AID 2237, 2010;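 active means B-score above 5 SD of library B-scores, and initial fluorescence ratio not above library mean plus 5 SD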;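 further: positive B-score marks a calcium rise read as TRPC4 activation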
#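 Material: HEK293 stable line with TRPC4beta plus mu-opioid receptor; technique: Fluo4 calcium-sensitive dye fluorescence, kinetic, 1 Hz baseline; timing: Fluo4 dye loading 45 min at room temperature, 110 s recording; controls: assay buffer as low control, maximal DAMGO as high control; read-out: integrated baseline-normalised fluorescence ratio, converted to per-well B score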
# TRPC6 inhibitor – mouse TRPC6 channel inhibitors, primary screen, cell-based, HEK293, membrane potential dye; Short transient receptor potential channel 6 (Mus musculus), Q61143; ACh-evoked depolarization; hits give low values; B-score at 10 µM; hit rate 1.1% among 310,000; AID 2553, 2010;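 active means B-score under library mean minus 3 SD, initial fluorescence not abnormally high, positive integrated signal ratio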;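 further: B-score derived from integrated fluorescence ratio over the kinetic read; more negative B-score means stronger inhibition of depolarization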
# TRPC4 inh – inhibitors of mouse TRPC4 channel, primary screen, Fluo4 calcium, HEK293 TRPC4beta/mu-opioid cells. Short transient receptor potential channel 4 (Mus musculus), Q9QUQ5. B-score at 10 µM. AID 2247, 2010. DAMGO-evoked Fluo4 calcium flux; hits give low values. hit rate 0.39% among 300,000;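 active means B-score over 3 SD under the library average, no early fluorescence shift, positive overall ratio signal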
#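 Test system – stable TRPC4beta/mu-opioid receptor HEK293 cells · Probe or stimulus – DAMGO, a submaximal dose followed by a maximal one · Dosing – one concentration per compound · Signal – Fluo4 calcium fluorescence by kinetic imaging, 5 s 1 Hz baseline · Evaluation – per-well B score of integrated baseline-normalized Fluo4 ratio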
# TRPC6 activator – mouse TRPC6 channel activators, primary screen, cell-based, HEK293, membrane potential dye; Short transient receptor potential channel 6 (Mus musculus), Q61143; HEK293-TRPC6 membrane potential dye fluorescence; hits give high values; B-score at 10 µM; hit rate 0.13% among 310,000;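 active means B-score of the integrated fluorescence ratio above library mean plus 3 SD, and starting fluorescence ratio within library mean plus 5 SD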;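 further: higher score means more depolarization so channel activation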
# HEK293 TRPC6 ctr – parental HEK293 membrane potential modulation, confirmation, counter-screen for TRPC6 modulator project, cell-based. shares compounds with TRPC6 inhibitor. membrane potential dye fluorescence. membrane potential signal change, % at 10 µM. hit rate 51% among 2,400. AID 488924, 2010;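 active means membrane potential signal moves up or down beyond 5 SD from buffer-only wells, on both duplicate plates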
# HEK293 MPD ctr 2 – second check of TRPC6 modulator effects in parental HEK293 cells. inhibition, % at 10 µM. hit rate 14% among 2,400. membrane potential dye fluorescence; after compound, maximal acetylcholine stimulation. shares compounds with TRPC6 inhibitor;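 active means membrane potential signal drops by more than 5 SD from the mean control signal, in both duplicate plates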;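 further: plate controls were acetylcholine ECmax control wells for no effect and buffer only wells for full effect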
# TRPC4 ctr mod – TRPC4 modulation by TRPC6 hit compounds, confirmation, selectivity assay for TRPC6 modulator project, cell-based, HEK293 TRPC4/mu-opioid, membrane potential dye, mouse; shares compounds with TRPC6 inhibitor; membrane potential fluorescence; percent change from control (negative = decrease, positive = increase), % at 10 µM; hit rate 69% among 2,400;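 active means membrane potential signal moved up or down beyond 5 SD of buffer control wells, in both duplicate plates, actives on both sides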;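 further: plate controls were assay buffer wells for no effect and DAMGO maximal-effect wells for full effect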
# TRPC4/MOR inh 2 – second check of whether TRPC6 modulators also affect mouse TRPC4; shares compounds with TRPC6 inhibitor; HEK293 TRPC4/mu-opioid, membrane potential dye fluorescence; stimulated with maximal-effect DAMGO; inhibition, % at 10 µM; hit rate 55% among 2,400; AID 488928;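 active means drop in membrane potential signal beyond 5 SD of the control wells in both duplicate plates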;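 further: TRPC4 counter screen for TRPC6 hits run under conditions tuned for TRPC6 not TRPC4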
# TRPC6 block conf – mouse TRPC6 channel inhibitors, confirmation, HEK293 cells, membrane potential dye, duplicate. shares compounds with TRPC6 inhibitor. ACh-evoked depolarization. inhibition, % at 10 µM. hit rate 43% among 3,300;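 active means fluorescence ratio falls more than 5 SD below the full-stimulation control mean, in both duplicate runs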;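 further: integrated fluorescence ratio of peak minus minimum over baseline after agonist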
# TRPC6 act conf – mouse TRPC6 channel activators, confirmation, HEK293 cells, membrane potential dye, duplicate. hit rate 11% among 2,800. shares compounds with TRPC6 inhibitor. activation, % at 10 µM. AID 488961, 2010. HEK293-TRPC6 membrane potential dye fluorescence, FDSS;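 active means ratio signal rise beyond 5 SD above unstimulated control wells' mean, seen in both duplicate runs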;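 further: plate controls were buffer EC0 wells for no effect and acetylcholine ECmax response for full effect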
# Numbers without * were called inactive; i = inactive; . = not tested or not shown; + = active, no number. In the library only some 2.3% were active in any assay of this set; here they are far more common.
SMILES,TRPC4 PAM,TRPC4 act,TRPC6 inhibitor,TRPC4 inh,TRPC6 activator,HEK293 TRPC6 ctr,HEK293 MPD ctr 2,TRPC4 ctr mod,TRPC4/MOR inh 2,TRPC6 block conf,TRPC6 act conf
CCCCOC(=O)c1ccc(NC(=O)c2ccoc2C)cc1,i,i,i,i,i,.,.,.,.,.,.
O=C(Nc1ccccc1Oc1cccnc1)C1CCCN(Cc2ccc(F)cc2)C1 (configuration not stated),i,i,-6.4*,-6*,i,176%*,i,31%*,46%*,i,.
CCCCCCn1cc(C(=O)O)c(=O)c2cc(F)c(N3CCN(C)CC3)cc21,i,i,-5.5*,i,i,-268%*,70%*,-52%*,52%*,44%*,i
Cc1cc(Cl)cc(C)c1OCCCCCn1ccnc1,i,86*,i,i,i,.,.,.,.,.,.
CC12CCC(=O)N1C(C(=O)Nc1cc(C(F)(F)F)ccc1N1CCCCC1)CS2 (configuration not stated),i,i,i,i,i,.,.,.,.,.,.
Clc1ccc2c(c1)C(N1CCNCC1)Cc1ccccc1S2 (configuration not stated),i,i,-5.4*,i,i,i,i,i,74%*,64%*,i
CCN(CC)CCCNc1cc(C)nc2cc(-c3cccs3)nn12,i,i,-7.5*,i,i,-416%*,i,-62%*,52%*,44%*,i
COc1ccccc1N1CCc2c(C)nc3c(OC)cccc3c21,i,i,-6.5*,-6*,i,-114%*,i,-19%*,58%*,46%*,i
COc1ccc(-c2cc(N3CCCC3)n3ncnc3n2)cc1,i,i,-6.5*,i,i,134%*,i,26%*,i,i,.
CCOC(=O)N1CCN(C(=O)c2cc3cc(F)ccc3[nH]2)CC1,i,i,i,i,i,.,.,.,.,.,.
O=C(Nc1ncc([N+](=O)[O-])s1)c1cccc([N+](=O)[O-])c1,i,i,i,i,i,.,.,.,.,.,.
CN(C)C(CNC(=S)Nc1ccccc1)c1cccnc1 (configuration not stated),i,75*,i,i,i,.,.,.,.,.,.
COc1ccc(N2CCN(C(CNS(=O)(=O)c3ccccc3)c3ccccc3)CC2)cc1 (configuration not stated),i,i,i,i,i,.,.,.,.,.,.
N=c1sccn1CC(=O)Nc1cccc(Oc2ccccc2)c1,i,i,-5.7*,i,i,i,i,i,82%*,52%*,i
CCOC(=O)c1sc2c(c1C)c(=O)n(CCO)c(=O)n2Cc1ccccc1,i,i,i,i,i,.,.,.,.,.,.
COc1cc(-c2cc[n+](C)cc2)ccc1O,i,i,-6*,i,i,-329%*,i,-53%*,i,i,i
c1ccc(COc2ccccc2CNC2CCCC2)cc1,i,i,-7.7*,i,i,531%*,130%*,112%*,90%*,108%*,.
Cc1ccc(C)c(NCC(=O)c2ccc(Cl)cc2)c1,i,i,i,i,i,.,.,.,.,.,.
N#Cc1cnn(Cc2ccccc2)c1N,i,i,-6.2*,i,i,i,i,i,i,i,i
COc1ccccc1N1CCN(c2cc(N3CCCC3)nc(C)n2)CC1,i,i,i,i,i,.,.,.,.,.,.
COc1cc(/C=C(\C#N)c2nc3ccccc3o2)ccc1O,i,78*,i,i,63*,+,i,290%*,i,i,362%*
COc1ccc(N2C(=NC(=O)C(C)Oc3ccccc3)SC3CS(=O)(=O)CC32)cc1 (configuration not stated),i,i,i,i,i,.,.,.,.,.,.
S=c1[nH]nc(-c2ccc(Cl)cc2Cl)n1-c1ccccc1,i,i,i,i,i,.,.,.,.,.,.
O=C(CS(=O)(=O)c1cn(Cc2ccc(Cl)cc2)c2ccccc12)N1CCCC1,i,i,i,i,i,.,.,.,.,.,.
Cc1ccc([N+](=O)[O-])c(OCCN2CCCCCC2)c1,i,i,i,i,i,.,.,.,.,.,.
CC(=O)NC(=S)NNC(=O)CCc1ccccc1,i,i,i,i,i,.,.,.,.,.,.
O=C1CSC(c2cccc(F)c2)N1c1c(F)cccc1F (configuration not stated),i,i,i,i,i,.,.,.,.,.,.
COc1cc(NC(=O)CCc2nnc3ccc(N4CCCCC4)nn23)cc(OC)c1OC,i,i,i,i,i,.,.,.,.,.,.
CC1(C)c2[nH]c3ccccc3c2C[C@H]2C(=O)N(Cc3ccc(F)cc3)C(=O)N21,i,i,-5.5*,i,i,i,i,-9.0%*,i,i,i
CCN1CCN(S(=O)(=O)c2ccc(C(=O)Nc3sc4c(c3C(N)=O)CCN(CC)C4)cc2)CC1,i,i,-10*,i,i,-144%*,i,-27%*,37%*,58%*,i

# High-throughput results as filed in PubChem.
